According to ChEMBL document CHEMBL4024777, “Discovery of LY3104607: A Potent and Selective G Protein-Coupled Receptor 40 (GPR40) Agonist with Optimized Pharmacokinetic Properties to Support Once Daily Oral Treatment in Patients with Type 2 Diabetes Mellitus” (J Med Chem, 2018):
Activity calls are given as the source filed them. No cut-off for these calls is given here.

Columns and labels:
[1] = Tmax in Beagle dog at 30 mg/kg, po; type: ADME, organism-based, Canis lupus familiaris; settings: in vivo
Outline: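 Dogs dosed orally at 30, 100 or 300 mg/kg, N = 2 per dose.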

[2] = AUC (0 to 24 hrs) in Sprague-Dawley rat at 1 mg/kg, po; type: ADME, organism-based; design: time < 24 hr, dose 1 mg/kg, route oral; settings: in vivo
[3] = target: T1, Peroxisome proliferator-activated receptor delta (Homo sapiens) (UniProt Q03181); experiment: Displacement of [3H]-agonist from human PPARdelta expressed in baculovirus infecetd Sf9 cells system up to 30 uM after 10 hrs in presence of DR2 by scintillation proximity assay
T1 sequence (whole entry): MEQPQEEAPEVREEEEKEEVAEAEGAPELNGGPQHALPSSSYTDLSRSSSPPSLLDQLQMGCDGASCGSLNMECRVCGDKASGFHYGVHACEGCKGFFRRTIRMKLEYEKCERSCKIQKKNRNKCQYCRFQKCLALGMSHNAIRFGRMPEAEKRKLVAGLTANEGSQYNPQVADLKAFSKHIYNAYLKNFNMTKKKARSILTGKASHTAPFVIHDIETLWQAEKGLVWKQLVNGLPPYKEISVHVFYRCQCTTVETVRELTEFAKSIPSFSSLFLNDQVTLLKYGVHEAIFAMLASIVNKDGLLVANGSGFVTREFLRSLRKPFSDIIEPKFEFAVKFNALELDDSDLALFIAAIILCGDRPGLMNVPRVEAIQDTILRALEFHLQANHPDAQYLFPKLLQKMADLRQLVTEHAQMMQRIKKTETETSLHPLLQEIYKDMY
Outline: (§1)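 PPAR alpha, delta and gamma binding and functional activity were each tested at concentrations up to 30 µM.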

[4] = target: T2, Peroxisome proliferator-activated receptor alpha (Homo sapiens) (UniProt Q07869); experiment: Agonist activity at GAL4-fused human PPARalpha expressed in African green monkey CV1 cells up to 30 uM after 24 hrs by luciferase reporter gene assay; type: cell-based; outline: as §1
T2 sequence (whole entry): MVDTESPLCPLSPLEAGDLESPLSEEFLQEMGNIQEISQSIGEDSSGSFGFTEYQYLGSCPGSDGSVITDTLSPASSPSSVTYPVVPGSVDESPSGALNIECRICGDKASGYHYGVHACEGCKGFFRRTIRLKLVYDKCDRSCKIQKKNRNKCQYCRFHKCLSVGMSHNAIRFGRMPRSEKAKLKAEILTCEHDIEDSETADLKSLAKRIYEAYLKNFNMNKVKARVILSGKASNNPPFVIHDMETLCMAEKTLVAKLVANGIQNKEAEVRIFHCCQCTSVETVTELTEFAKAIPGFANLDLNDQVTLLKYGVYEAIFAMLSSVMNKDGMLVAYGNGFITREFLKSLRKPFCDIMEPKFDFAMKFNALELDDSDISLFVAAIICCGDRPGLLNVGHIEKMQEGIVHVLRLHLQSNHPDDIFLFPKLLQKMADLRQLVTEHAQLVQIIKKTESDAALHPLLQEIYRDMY

[5] = Drug metabolism in rat hepatocytes assessed as glucuronidation; type: ADME, cell-based, Hepatocyte
[6] = Cmax in Beagle dog at 300 mg/kg, po; type: ADME, organism-based, Canis lupus familiaris; design: dose 300 mg/kg, route oral; settings: in vivo
[7] = target: Free fatty acid receptor 1 (Homo sapiens, UniProt O14842); experiment: Agonist activity at human PK-tagged GPR40 expressed in HEK293 cells assessed as EA-tagged beta-arrestin recruitment after 90 mins in presence of 1 % heat inactivated FBS by beta-galactosidase reporter gene assay; type: cell-based
Free fatty acid receptor 1, sequence (O14842 whole entry): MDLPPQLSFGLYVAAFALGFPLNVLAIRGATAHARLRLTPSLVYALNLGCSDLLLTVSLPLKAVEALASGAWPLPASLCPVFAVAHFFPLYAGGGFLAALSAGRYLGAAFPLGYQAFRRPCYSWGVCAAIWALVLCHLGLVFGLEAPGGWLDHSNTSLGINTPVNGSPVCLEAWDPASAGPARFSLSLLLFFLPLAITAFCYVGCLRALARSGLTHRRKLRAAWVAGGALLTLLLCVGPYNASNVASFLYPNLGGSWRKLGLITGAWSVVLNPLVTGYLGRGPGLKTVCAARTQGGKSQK

Rattus norvegicus [8] = experiment: Antidiabetic activity in po dosed Zucker fa/fa rat assessed as reduction in blood glucose AUC administered for 1 day followed by OGTT at 1 hr after compound dosing and measured 60 mins post glucose challenge by oral glucose tolerance test; type: functional
Outline: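 Male Zucker fa/fa rats, 10 weeks old, were dosed orally at 1, 3 and 10 mg/kg. The OGTT was run 1 h after dosing with an oral glucose challenge of 2 g/kg. The glucose AUC was calculated, and a dose-response curve gave the ED90.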

Rattus norvegicus [9] = experiment: Antidiabetic activity in Zucker fa/fa rat assessed as reduction in blood glucose AUC at 1 to 10 mg/kg, po administered for 1 day followed by OGTT at 1 hr after compound dosing and measured 60 mins post glucose challenge by oral glucose tolerance test; type: functional, organism-based
Outline: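 Male Zucker fa/fa rats, 10 weeks old, were dosed orally with 1, 3 or 10 mg/kg, alongside a reference GPR40 agonist as positive control. The OGTT was run 1 h after dosing with a 2 g/kg oral glucose load. Blood glucose was sampled at 0, 10, 20, 40 and 60 min, with the legend also listing 120 min. Glucose AUC was assessed on day 1.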

[10] = target: Free fatty acid receptor 1 (Rattus norvegicus) (UniProt Q8K3T4); experiment: Agonist activity at GPR40 in Sprague-Dawley rat islets assessed as glucose-stimulated insulin secretion levels at 1 uM in presence of 11.2 mM glucose by ELISA (reference value: 6.24 ng/ml)
Free fatty acid receptor 1 (Rattus norvegicus), sequence (Q8K3T4 whole entry): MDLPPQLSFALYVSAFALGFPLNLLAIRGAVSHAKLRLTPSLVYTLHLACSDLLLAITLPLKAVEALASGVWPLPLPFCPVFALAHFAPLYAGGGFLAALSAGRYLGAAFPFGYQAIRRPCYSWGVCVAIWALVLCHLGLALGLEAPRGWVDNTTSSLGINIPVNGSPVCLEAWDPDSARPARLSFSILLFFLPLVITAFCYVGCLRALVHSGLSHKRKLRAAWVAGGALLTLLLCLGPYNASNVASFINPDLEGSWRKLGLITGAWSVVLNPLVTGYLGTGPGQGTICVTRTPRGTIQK

[11] = Initial plasma concentration in Beagle dog at 1 mg/kg, iv; type: ADME, organism-based, Canis lupus familiaris
[12] = Half life in Beagle dog at 1 mg/kg, iv; type: ADME, organism-based, Canis lupus familiaris; settings: in vivo
[13] = Drug metabolism in mouse hepatocytes assessed as glucuronidation; type: ADME, cell-based, Hepatocyte
[14] = target: Free fatty acid receptor 1 (Rattus norvegicus) (UniProt Q8K3T4); experiment: Agonist activity at GPR40 in Sprague-Dawley rat islets assessed as glucose-stimulated insulin secretion levels at 10 uM in presence of 11.2 mM glucose by ELISA (reference value: 6.24 ng/ml)
[15] = AUC (0 to 24 hrs) in Beagle dog at 30 mg/kg, po; type: ADME, organism-based, Canis lupus familiaris; design: dose 30 mg/kg, time < 24 hr, route oral; settings: in vivo
[16] = Cmax in Sprague-Dawley rat at 1 mg/kg, po; type: ADME, organism-based; design: dose 1 mg/kg, route oral; settings: in vivo
[17] = Protein binding in plasma (unknown origin) by equilibrium dialysis assay; type: ADME, cell-free; settings: read-out: PPB
[18] = target: T3, Peroxisome proliferator-activated receptor gamma (Homo sapiens) (UniProt P37231); experiment: Displacement of [3H]-agonist from human PPARgamma expressed in baculovirus infecetd Sf9 cells system up to 30 uM after 10 hrs in presence of DR2 by scintillation proximity assay; outline: as §1
T3 sequence (whole entry): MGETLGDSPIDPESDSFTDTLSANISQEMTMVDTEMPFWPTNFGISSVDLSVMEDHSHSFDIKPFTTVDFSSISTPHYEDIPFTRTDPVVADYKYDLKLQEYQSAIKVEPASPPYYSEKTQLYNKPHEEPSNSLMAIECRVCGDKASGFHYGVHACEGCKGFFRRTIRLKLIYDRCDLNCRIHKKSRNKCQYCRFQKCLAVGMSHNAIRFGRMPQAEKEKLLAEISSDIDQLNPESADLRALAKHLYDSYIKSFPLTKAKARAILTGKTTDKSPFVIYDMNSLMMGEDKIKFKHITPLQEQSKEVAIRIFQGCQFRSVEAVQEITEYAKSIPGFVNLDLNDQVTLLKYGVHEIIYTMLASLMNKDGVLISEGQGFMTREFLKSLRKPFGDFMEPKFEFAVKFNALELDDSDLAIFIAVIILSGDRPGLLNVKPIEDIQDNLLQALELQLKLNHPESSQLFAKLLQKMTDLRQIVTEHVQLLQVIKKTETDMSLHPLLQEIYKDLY

[19] = Cmax in Sprague-Dawley rat at 10 mg/kg, po; type: ADME, organism-based; design: dose 10 mg/kg, route oral; settings: in vivo
Cytochrome P450 2D6 = Cytochrome P450 2D6 (Homo sapiens, UniProt P10635); experiment: Inhibition of human CYP2D6; type: ADME
Cytochrome P450 2D6, sequence (P10635 whole entry): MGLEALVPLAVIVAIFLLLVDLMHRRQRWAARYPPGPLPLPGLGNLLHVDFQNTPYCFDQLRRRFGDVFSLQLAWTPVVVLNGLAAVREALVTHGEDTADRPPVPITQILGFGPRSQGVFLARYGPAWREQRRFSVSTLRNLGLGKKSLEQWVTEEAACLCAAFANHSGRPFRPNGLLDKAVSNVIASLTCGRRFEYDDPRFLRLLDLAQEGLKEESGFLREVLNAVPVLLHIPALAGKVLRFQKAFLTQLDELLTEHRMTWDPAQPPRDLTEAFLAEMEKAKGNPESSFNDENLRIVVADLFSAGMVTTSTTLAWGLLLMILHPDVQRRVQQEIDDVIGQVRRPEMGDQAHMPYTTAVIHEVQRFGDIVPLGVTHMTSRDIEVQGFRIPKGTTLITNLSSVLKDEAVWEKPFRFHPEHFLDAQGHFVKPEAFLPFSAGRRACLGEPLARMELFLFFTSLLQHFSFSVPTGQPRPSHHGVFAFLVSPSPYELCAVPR

[20] = Cmax in Sprague-Dawley rat at 100 mg/kg, po; type: ADME, organism-based; design: dose 100 mg/kg, route oral; settings: in vivo

Tmax [1]: 2 h
AUC(0-t) at 24 h [2]: 11700 ng·h/mL
Activity [3]: inactive
Activity [4]: inactive
Drug metabolism [5]: Metabolite_Detected
Cmax [6]: 277000 ng/mL
EC50 [7]: 108 nM
Activity [10]: 17.1 ng/mL
C0 [11]: 8240 ng/mL
half-life [12]: 6.53 h
Drug metabolism [13]: Metabolite_Detected
Activity [14]: 19.4 ng/mL
AUC(0-t) at 24 h [15]: 120000 ng·h/mL
Cmax [16]: 3380 ng/mL
fraction unbound [17]: < 0.01
Activity [18]: inactive
Cmax [19]: 23700 ng/mL
IC50 (Cytochrome P450 2D6): > 60000 nM
Cmax [20]: 208000 ng/mL
SMILES: CC#C[C@@H](CC(=O)O)c1ccc(OCc2ccc3nc(-c4c(C)cccc4C)nn3c2)cc1
ED90 (Rattus norvegicus [8]): 4.1 mg/kg
Activity (Rattus norvegicus [9]): Active
